# A selection: hits, their analogues and other compounds. The true share with any hit is near 1.5%.
# HEK293 NFkB inh: lowers PMA/ionomycin-induced NF-kB signal in HEK293 cells. HEK-293 NF-kB luciferase reporter, luminescence. inhibition, % at 3 µM. hit rate 0.21% among 62,000. AID 465;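 active = inhibition above the mean of all tested compounds plus 3 SD, cut at about 40% in these data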
#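 Reagent: PMA plus ionomycin mix as NF-kB-activating stimulus. Assay system: NF-kB luciferase reporter HEK-293 cells. Technique: luminescence from luciferase substrate reagent. Incubation: 1 h compound pre-incubation, 16 h PMA/ionomycin at 37 °C. Benchmarks: DMSO only as uninhibited control, 10 µM reference inhibitor as full inhibition. Repeats: tested once.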
# PLK1 PBD inh: blocks phosphopeptide binding to human Plk1 polo box domain; hit rate 0.13% among 97,000; P53350; AID 693; Plk1 PBD phosphopeptide binding, fluorescence polarization; inhibition, %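 (tested at about 20 µM)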; in the data active = inhibition above about 34%, passing the limit was not always enough
# HePTP inh: human HePTP phosphatase inhibition | inhibition, % at 20 µM | P35236 | recombinant HePTP phosphatase activity, OD absorbance | hit rate 0.64% among 110,000; in the data active = inhibition above about 50%
# Pyk2 oligo antag: antagonists of human Pyk2 oligomerization. z-score (the deposit names both 25 µM and 10 µM). Q14289. Q293 cells, Pyk2 FERM NanoBiT luminescence; active compounds read low. AID 1347419. hit rate 0.83% among 99,000;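 active = Z-score of -3 or lower, scaled per plate to the spread of control and sample wells; inactive = z-score above -3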;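 also: negative z-score means lost luminescence so less FERM oligomerization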
# PLK1 kinase inh: PLK1 (human) kinase inhibition. P53350. recombinant PLK1 kinase, TR-FRET peptide phosphorylation. inhibition, % at 10 µM. hit rate 0.53% among 97,000. AID 619;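 active = inhibition of 50% or more in the single-concentration screen; inactive = inhibition below 50%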
# AP complement: alternative pathway complement inhibition, orthogonal assay. Human serum alternative complement pathway, LPS-coated ELISA, C3 deposition; tested in compound mixtures. inhibition, % at 5 µM. hit rate 0.08% among 62,000. AID 1235;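 active = inhibition above 30% in each of the two pooled mixtures holding the compound, so the lower value exceeds 30%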
#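 Assay system: human serum alternative complement pathway, C3 deposition on LPS-coated wells; Dosing: 5 µM per compound in ten-compound mixtures; Detection: Anti-C3 ELISA, OD 450 nm; Buffer or medium: Mg2+-EGTA GVB++ buffer containing human serum at 1:15 dilution; Timing: 1 h at 37 °C; Replication: two different pools per compound.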
# A number is an active result; n = inactive; x = no result shown.
SMILES,HEK293 NFkB inh,PLK1 PBD inh,HePTP inh,Pyk2 oligo antag,PLK1 kinase inh,AP complement
CCOC(=O)c1ccccc1NC(=O)Cn1c(-c2nonc2N)nc2ccccc21,47,x,n,n,x,n
CCOC(=O)/C(C#N)=C1/C=CN(C)C(C)=N1,n,n,n,n,n,33
Cc1cc(N2CCC(C)CC2)nc2cccc(O)c12,x,n,x,x,63,x
O=C(NCCN1CCOCC1)c1cc(-c2ccc(Cl)cc2)nc2ccccc12,x,x,n,x,x,x
CC1CC(C)CN(S(=O)(=O)c2ccc(C(=O)Nc3nnc(-c4cccs4)o3)cc2)C1 (centres undefined),n,n,n,-4.5,n,n
COc1ccc(Nc2cc(C)nc(-c3ccccc3O)n2)cc1,x,x,n,x,x,x
COC(=O)C(C)Sc1nnc(Cc2cc(=O)[nH]c(=O)[nH]2)n1-c1cccc(OC)c1 (centres undefined),n,n,n,x,n,n
O=C(O)CC(NS(=O)(=O)c1cc(Cl)ccc1Cl)c1ccccc1 (centres undefined),x,x,n,x,x,x
CCC(Sc1nc2n[nH]c(C)c2c(=N)n1-c1cccc(Cl)c1C)C(=O)N(CC)CC (centres undefined),n,n,n,-3,n,n
NC(=O)c1cc(Cc2ccccc2)sc1NC(=O)c1ccco1,n,x,n,-3.1,x,n
O=c1cc(-c2ccc([N+](=O)[O-])cc2)nc2cc(-c3cccc(Cl)c3)[nH]n12,x,x,78,x,x,x
CCCn1c(NC(=O)c2ccccc2)nc2ccccc21,n,n,n,n,n,n
COc1cccc(-n2c(Cc3cc(=O)[nH]c(=O)[nH]3)nnc2SC(C)C)c1,n,n,n,x,62,n
O=C(Nc1nnc(Cc2ccccc2)s1)c1ccco1,x,n,n,n,n,x
Cc1[nH]nc2c1C1(CCC(c3ccccc3)CC1)C(C#N)=C(N)O2 (centres undefined),n,n,n,n,59.7,n
Brc1ccccc1OCCCCCCN1CCCCC1,x,x,n,x,x,x
CC(O)C(=O)NS(=O)(=O)c1ccc(C(C)C)cc1 (centres undefined),x,x,n,x,x,x
COc1ccc(OC)c(N2C(=O)CC(Cc3cc(C)cc(C)c3)C2=O)c1 (centres undefined),x,n,97,n,n,x
O=C(CN1CCOCC1)Nc1nc(-c2ccc3c(c2)CCN3S(=O)(=O)c2ccccc2)cs1,n,n,n,-3,n,n
O=C(Nc1ccc(-c2nc3ccccc3[nH]2)cc1)c1cc2ccccc2o1,x,x,102,x,x,x
Cc1ccc(C)n1-c1ccc(C(=O)O)c(Cl)c1,x,x,102,x,x,x
COc1ccc(-c2ccc(/C=C3/SC(NC(C)=O)=NC3=O)o2)c([N+](=O)[O-])c1,x,x,n,x,x,x
CC1CCCN(S(=O)(=O)c2ccc(C(=O)Nc3nnc(-c4ccccc4Cl)o3)cc2)C1 (centres undefined),n,n,n,-3.8,n,n
O=C1NN(c2ccc(F)cc2)C(=O)/C1=C\c1ccc(-c2cccc(C(=O)O)c2)o1,x,x,102,x,x,x
Nc1ccc(C(=O)O)c(O)c1,x,x,n,x,x,n
SMILES,HEK293 NFkB inh,PLK1 PBD inh,HePTP inh,Pyk2 oligo antag,PLK1 kinase inh,AP complement
N#Cc1cccc(C(c2nnnn2C2CCCC2)N2CCC(Cc3ccccc3)CC2)c1 (centres undefined),x,n,x,-4.4,n,x
CCOc1cc(N(CC)CC)ccc1/C=C(/C#N)c1nc2ccccc2[nH]1,x,n,x,-3.1,n,x
CC1(C)NC(=O)N(CC(O)COc2cccc3ccccc23)C1=O (centres undefined),x,x,n,x,x,x
O=c1cc(C(F)(F)C(F)(F)F)c2cc3c4c(c2o1)CCCN4CCC3,x,x,n,x,x,x
Cc1ccc(OCC(=O)Nc2c(C(C)C)cccc2C(C)C)cc1C,x,x,n,x,x,x
COc1ccc2nc(NC(=O)c3cc4c(s3)CCCC4)sc2c1,x,x,n,x,x,x
O=S(=O)(NC1CC1)c1ccc(S(=O)(=O)N2CCN3CCCC3C2)cc1 (centres undefined),n,n,n,n,53,n
O=C(CCc1ccccc1)Nc1nnc(-c2cccs2)o1,n,n,n,x,62,n
O=C1N=c2ccc(Br)cc2=C1c1sc(Nc2ccc(O)cc2)nc1O,x,x,93,x,x,x
CC(C)(C)c1cc(CCC(=O)NNC(=O)c2ccccc2)cc(C(C)(C)C)c1O,x,x,56,x,x,x
O=C1C=CC(=NS(=O)(=O)c2ccc(Cl)c([N+](=O)[O-])c2)C=C1,x,x,n,x,x,x
Cc1cc(C)nc(SCc2nnc(SCC(=O)Nc3nc(-c4ccccc4)cs3)n2C)n1,x,n,x,n,n,x
COc1ccc(OCCCCOc2ccc(C)cc2C)cc1,x,x,n,x,x,x
